Tests used:
NCI-H226 = assay: Growth inhibition of human NCI-H226 cells; format: functional
U-251 = assay: Growth inhibition of human U251 cells; format: functional
A549 [1] = assay: Growth inhibition of human A549 cells; format: functional
COLO 205 = assay: Growth inhibition of human COLO205 cells; format: functional
SK-OV-3 = assay: Growth inhibition of human SKOV3 cells; format: functional
Malme-3M = assay: Growth inhibition of human MALME-3M cells; format: functional
OVCAR-3 = assay: Growth inhibition of human OVCAR-3 cells; format: functional
OVCAR-4 = assay: Growth inhibition of human OVCAR4 cells; format: functional
BT-549 = assay: Growth inhibition of human BT549 cells; format: functional
[2] = Cytotoxicity against human NCI60 cells; format: functional
UACC-62 = assay: Growth inhibition of human UACC62 cells; format: functional
MDA-MB-468 = assay: Growth inhibition of human MDA-MB-468 cells; format: functional
MDA-MB-231 = assay: Growth inhibition of human MDA-MB-231 cells; format: functional
[3] = Growth inhibition of human […] cells; format: functional
RXF 393 = assay: Growth inhibition of human RXF393 cells; format: functional
NCI-H460 = assay: Growth inhibition of human NCI-H460 cells; format: functional
SF-295 [4] = assay: Growth inhibition of human SF295 cells; format: functional
MCF7 = assay: Growth inhibition of human MCF7 cells; format: functional
HOP-62 = assay: Growth inhibition of human HOP62 cells; format: functional
PC-3 = assay: Growth inhibition of human PC3 cells; format: functional
NCI-H23 = assay: Growth inhibition of human NCI-H23 cells; format: functional
CAKI-1 = assay: Growth inhibition of human Caki1 cells; format: functional
EKVX = assay: Growth inhibition of human EKVX cells; format: functional
ACHN = assay: Growth inhibition of human ACHN cells; format: functional
HCC 2998 = assay: Growth inhibition of human HCC2998 cells; format: functional
IGROV-1 = assay: Growth inhibition of human IGROV1 cells; format: functional
DU-145 = assay: Growth inhibition of human DU145 cells; format: functional
TK-10 = assay: Growth inhibition of human TK10 cells; format: functional
K562 = assay: Growth inhibition of human K562 cells; format: functional
SK-MEL-2 = assay: Growth inhibition of human SK-MEL-2 cells; format: functional
HCT-15 = assay: Growth inhibition of human HCT15 cells; format: functional
A549 [5] = assay: Cytotoxicity against human A549 cells after 44 hrs by MTT assay; format: functional, cell-based; conditions: A549, 44 h
In short: (§1)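 SF-295 cells cultured in RPMI 1640 and A549 cells in F-12, each with 10% FBS, penicillin–streptomycin, amphotericin B and L-glutamine, at 37 °C in 5% CO2. Cells were grown to 60% confluency, then treated for 44 h. Medium was replaced with medium containing 0.06 mg/mL MTT (phenol red-free RPMI for SF-295) for 4 h. Acid/Triton/isopropanol stop solution was added, plates incubated overnight at 37 °C, OD read at 540 and 650 nm, and EC50 calculated.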

OVCAR-5 = assay: Growth inhibition of human OVCAR5 cells; format: functional
MDA-MB-435 = assay: Growth inhibition of human MDA-MB-435 cells; format: functional
M14 = assay: Growth inhibition of human M14 cells; format: functional
SF-295 [6] = assay: Cytotoxicity against human SF295 cells after 44 hrs by MTT assay; format: functional, cell-based; conditions: SF-295, 44 h; in short: as §1
NCI/ADR-RES = assay: Growth inhibition of human NCI/ADR-RES cells; format: functional
SNB-75 = assay: Growth inhibition of human SNB75 cells; format: functional
SF-539 = assay: Growth inhibition of human SF539 cells; format: functional
SNB-19 = assay: Growth inhibition of human SNB19 cells; format: functional
SK-MEL-5 = assay: Growth inhibition of human SK-MEL-5 cells; format: functional
UO-31 = assay: Growth inhibition of human UO31 cells; format: functional
[7] = read-out: pLC50 (the source's name) (converted)

## COc1cc(CCc2cc(O)c(C/C=C(\C)CC/C=C(\C)CO)c(O)c2)cc2c1O[C@]1(C)CC[C@@H](O)C(C)(C)[C@H]1C2
NCI-H226
  GI50: 13.2 µM
  LC50: > 100 µM
NCI-H226; read-out: pTGI (converted)
  TGI: 66.1 µM
U-251
  GI50: 3.02 µM
  LC50: 58.9 µM
U-251; read-out: pTGI (converted)
  TGI: 18.6 µM
A549 [1]
  GI50: 4.9 µM
  LC50 (50% lethal concentration): > 100 µM
A549 [1]; read-out: pTGI (converted)
  TGI: 95.5 µM
COLO 205
  GI50: 10.7 µM
  LC50: 67.6 µM
COLO 205; read-out: pTGI (converted)
  TGI: 26.9 µM
SK-OV-3
  GI50: 8.51 µM
  LC50: > 100 µM
SK-OV-3; read-out: pTGI (converted)
  TGI: 31.6 µM
Malme-3M
  GI50: 6.31 µM
  LC50: > 100 µM
Malme-3M; read-out: pTGI (converted)
  TGI: 38 µM
OVCAR-3
  GI50: 11.5 µM
  LC50 (50% lethal concentration): > 100 µM
OVCAR-3; read-out: pTGI (converted)
  TGI: 33.1 µM
OVCAR-4
  GI50: 11.5 µM
OVCAR-4; [7]
  CC50: > 100 µM
OVCAR-4; read-out: pTGI (converted)
  TGI: 45.7 µM
BT-549
  GI50: 3.16 µM
BT-549; [7]
  CC50: 75.9 µM
BT-549; read-out: pTGI (converted)
  TGI: 21.9 µM
[2]
  GI50: 4.9 µM
UACC-62
  GI50: 4.79 µM
UACC-62; [7]
  CC50: 81.3 µM
UACC-62; read-out: pTGI (converted)
  TGI: 20.9 µM
MDA-MB-468
  GI50: 5.89 µM
  LC50: > 100 µM
MDA-MB-468; read-out: pTGI (converted)
  TGI: 50.1 µM
MDA-MB-231
  GI50: 8.13 µM
  LC50: > 100 µM
MDA-MB-231; read-out: pTGI (converted)
  TGI: 38 µM
[3]
  GI50: 1.45 µM
  LC50: > 100 µM
[3]; read-out: pTGI (converted)
  TGI: 7.24 µM
RXF 393
  GI50: 0.363 µM
RXF 393; [7]
  CC50: > 100 µM
RXF 393; read-out: pTGI (converted)
  TGI: 1.38 µM
NCI-H460
  GI50: 3.31 µM
  LC50: 38.9 µM
NCI-H460; read-out: pTGI (converted)
  TGI: 10.7 µM
SF-295 [4]
  GI50: 2.51 µM
  LC50: 45.7 µM
SF-295 [4]; read-out: pTGI (converted)
  TGI: 10 µM
MCF7
  GI50: 2.95 µM
MCF7; [7]
  CC50: 53.7 µM
MCF7; read-out: pTGI (converted)
  TGI: 12.9 µM
HOP-62
  GI50: 10 µM
  LC50: 53.7 µM
HOP-62; read-out: pTGI (converted)
  TGI: 22.9 µM
PC-3
  GI50: 5.5 µM
PC-3; [7]
  CC50: > 100 µM
PC-3; read-out: pTGI (converted)
  TGI: 77.6 µM
NCI-H23
  GI50: 6.92 µM
  LC50: 85.1 µM
NCI-H23; read-out: pTGI (converted)
  TGI: 25.7 µM
CAKI-1
  GI50: 4.37 µM
  LC50: > 100 µM
CAKI-1; read-out: pTGI (converted)
  TGI: 21.9 µM
EKVX
  GI50: 5.75 µM
  LC50: > 100 µM
EKVX; read-out: pTGI (converted)
  TGI: 33.1 µM
ACHN
  GI50: 5.25 µM
ACHN; [7]
  CC50: > 100 µM
ACHN; read-out: pTGI (converted)
  TGI: 35.5 µM
HCC 2998
  GI50: 6.17 µM
HCC 2998; read-out: pTGI (converted)
  TGI: 25.1 µM
IGROV-1
  GI50: 4.9 µM
  LC50: > 100 µM
IGROV-1; read-out: pTGI (converted)
  TGI: 26.3 µM
DU-145
  GI50: 6.46 µM
  LC50: > 100 µM
DU-145; read-out: pTGI (converted)
  TGI: 28.2 µM
TK-10
  GI50: 13.2 µM
  LC50: > 100 µM
TK-10; read-out: pTGI (converted)
  TGI: 67.6 µM
K562
  GI50: 3.09 µM
K562; [7]
  CC50: 64.6 µM
K562; read-out: pTGI (converted)
  TGI: 12.9 µM
SK-MEL-2
  GI50: 3.89 µM
  LC50: 75.9 µM
SK-MEL-2; read-out: pTGI (converted)
  TGI: 17.4 µM
HCT-15
  GI50: 5.01 µM
  LC50: > 100 µM
HCT-15; read-out: pTGI (converted)
  TGI: 22.9 µM
A549 [5]
  EC50: > 10 µM
OVCAR-5
  GI50: 20.9 µM
  LC50 (lethal concentration, 50% cell kill): > 100 µM
OVCAR-5; read-out: pTGI (converted)
  TGI: 66.1 µM
MDA-MB-435
  GI50: 6.31 µM
  LC50: > 100 µM
MDA-MB-435; read-out: pTGI (converted)
  TGI: 32.4 µM
M14
  GI50: 6.03 µM
M14; [7]
  CC50: 83.2 µM
M14; read-out: pTGI (converted)
  TGI: 23.4 µM
SF-295 [6]
  EC50: > 10 µM
NCI/ADR-RES
  GI50: 17.4 µM
NCI/ADR-RES; [7]
  CC50: > 100 µM
NCI/ADR-RES; read-out: pTGI (converted)
  TGI: 61.7 µM
SNB-75
  GI50: 1.7 µM
  LC50: > 100 µM
SNB-75; read-out: pTGI (converted)
  TGI: 10.7 µM
SF-539
  GI50: 2.29 µM
  LC50: 33.9 µM
SF-539; read-out: pTGI (converted)
  TGI: 11.7 µM
SNB-19
  GI50: 4.17 µM
  LC50: 49 µM
SNB-19; read-out: pTGI (converted)
  TGI: 18.2 µM
SK-MEL-5
  GI50: 3.39 µM
  LC50: 33.1 µM
SK-MEL-5; read-out: pTGI (converted)
  TGI: 11 µM
UO-31
  GI50: 3.47 µM
UO-31; [7]
  CC50: > 100 µM
UO-31; read-out: pTGI (converted)
  TGI: 20 µM
